Consider 16 compounds from ChEMBL document CHEMBL1125623, “Tetrahydropyridyloxadiazoles: semirigid muscarinic ligands” (J Med Chem, 1991).

Molecules are shown by their SMILES.

Data set [1] is described as follows: pKa value was determined. In kind it is physicochemical. In a few lines: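 Determined by autotitration with a pH meter and autoburette; mean of two or more independent measurements.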
The target of data set [2] is T1, Muscarinic acetylcholine receptor (Rattus norvegicus) (UniProt P08482+P08483+P08485+P08911+P10980).
Data set [3] addresses T1, Muscarinic acetylcholine receptor (Rattus norvegicus). The source holds these as a separate data set.
For data set [4] the target is unchanged. Description: Apparent binding affinity against rat cortical Muscarinic acetylcholine receptor by the displacement of [3H]N-methylscopolamine. Format: protein assay. In a few lines: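 Membranes from cortex of male Sprague-Dawley rats (250–300 g), resuspended in 20 mM HEPES Krebs' buffer pH 7.4. Displacement of 0.1 nM [3H]-N-methylscopolamine; 60 min incubation at 30 °C, ended by filtration. Apparent affinity constant corrected for radioligand occupancy, given in micromolar; geometric mean of at least three independent experiments on separate occasions.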

The target is the same in data set [5]. Description: Apparent binding affinity against rat cortical Muscarinic acetylcholine receptor by the displacement of [3H]oxotremorine-M. Format: protein assay. The gist of the method:
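Rat brain membranes from male Sprague-Dawley rats (250–300 g), resuspended in 20 mM HEPES buffer pH 7.4. Displacement curves use 3.0 nM [3H]oxotremorine-M; incubation 40 min at 30 °C, stopped by filtration through polyethyleneimine-presoaked filters.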
(In general: Displacement assays read how much labelled ligand stays bound in the presence of the test substance.)

Data set [6] is described as follows: Ratio of apparent binding affinities of NMS and Oxo-M.

As a reminder, the pKa is the negative logarithm of the acid dissociation constant. Read a low pKa as a group that gives up its proton readily. In turn, `Cc1noc(C2=CCCNC2)n1` had a pKa in data set [1] of 8.24. Moreover, the K app worked out at 2.3 µM in data set [2] and 0.0031 µM in data set [3].

In data set [1], `Cc1noc(C2=CCCN(C)C2)n1` yielded a pKa of 7.16.

For `COC(=O)C1=CCCNC1`, the K app was 23 µM in data set [2] and 0.012 µM in data set [3].

Turning to `Nc1noc(C2=CCCNC2)n1`, in data set [1], the pKa stood at 8.25.

`CCC1C=C(c2nc(C)no2)CNC1` (stereo not given): the K app was 25 µM in data set [2] and 0.97 µM in data set [3].

Consider `OCc1noc(C2=CCCNC2)n1`, for which the K app in data set [2] is 34 µM; in data set [3] it was 0.11 µM.

Regarding `Cc1noc(C2=CCC(C)N(C)C2)n1` (stereo not given), the pKa in data set [1] stood at 7.35. Further, the K app was determined as 2.4 µM in data set [2] and 0.061 µM in data set [3].

`C=Cc1noc(C2=CCCNC2)n1` showed a pKa in data set [1] of 8.23. Also, the K app in data set [2] came to 2.5 µM; in data set [3], 0.035 µM.

For `Cc1noc(C2=CCC(C)NC2)n1` (stereo not given), the pKa in data set [1] was 8.2. Further, the K app in data set [4] was found to be 16 µM; in data set [5], 0.12 µM. Besides, the Ratio in data set [6] was determined as 130.

In the case of `Cc1noc(C2=CC(C)CN(C)C2)n1` (stereo not given), the pKa in data set [1] stood at 7.34. Further, the K app in data set [2] is 15 µM; in data set [3] it was 0.87 µM.

In turn, `CN1CCC=C(c2nc(N(C)C)no2)C1` yielded a pKa in data set [1] of 7.24. In addition, the K app stood at 2.5 µM in data set [2] and 0.12 µM in data set [3].

In the case of `FCCc1noc(C2=CCCNC2)n1`, the pKa in data set [1] came to 8.29. Besides, the K app amounted to 5.7 µM in data set [2] and 0.021 µM in data set [3].

Regarding `OCCc1noc(C2=CCCNC2)n1`, the K app came out at 13 µM in data set [2] and 0.23 µM in data set [3].

In the case of `Cc1noc(C2=CC(C)CNC2)n1` (stereo not given), the pKa in data set [1] came to 8.17. The K app in data set [2] was 2.7 µM; in data set [3] it was 0.037 µM.

Regarding `CN(C)c1noc(C2=CCCNC2)n1`, in data set [1], the pKa was determined as 8.58. In addition, the K app in data set [2] was determined as 3.5 µM; in data set [3], 0.082 µM.

On to `CCc1noc(C2=CCCNC2)n1`, for which the K app in data set [2] worked out at 4.3 µM; in data set [3], 0.0074 µM.
